According to ChEMBL document CHEMBL3600347, “Syntheses and in Vitro Antiplasmodial Activity of Aminoalkylated Chalcones and Analogues” (J Nat Prod, 2015):

How the values were obtained:
Plasmodium falciparum [1] = assay: Antiplasmodial activity chloroquinone-sensitive Plasmodium falciparum D10 by parasite lactate dehydrogenase assay; assay type: functional, organism-based
Method in brief: (§1)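 Asexual erythrocytic P. falciparum stages kept in continuous culture (modified Trager–Jensen). Growth inhibition read by parasite lactate dehydrogenase assay (modified Makler). Samples run in triplicate on one or two separate occasions. IC50 from full dose–response curves by nonlinear curve fitting. Chloroquine served as internal standard to monitor conditions.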

Plasmodium falciparum [2] = assay: Antiplasmodial activity chloroquinone-sensitive Plasmodium falciparum NF54 by parasite lactate dehydrogenase assay; assay type: functional, organism-based; method in brief: as §1
[3] = Selectivity index, ratio of IC50 for CHO cells to IC50 for chloroquinone-sensitive Plasmodium falciparum D10; details: hamster, CHO cells versus Plasmodium falciparum D10
CHO = assay: Cytotoxicity against CHO cells by MTT assay; assay type: cell-based, Cricetulus griseus
Method in brief: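 Chinese hamster ovary cells; viability by MTT assay (modified Mosmann). Samples prepared as for antiplasmodial testing. Emetine reference in every experiment, started at 100 μg/mL and serially diluted 10-fold in complete medium to six concentrations, lowest 0.001 μg/mL. IC50 from dose–response curves.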

Plasmodium falciparum [4] = assay: Antiplasmodial activity chloroquinone-resistant Plasmodium falciparum Dd2 by parasite lactate dehydrogenase assay; assay type: functional, organism-based
Method in brief: (§2)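 Asexual erythrocyte-stage P. falciparum kept in continuous culture by a modified Trager–Jensen method. Growth inhibition was read by a modified Makler parasite lactate dehydrogenase assay. Samples were run in triplicate on one or two separate occasions, with chloroquine as internal standard. IC50 was taken from full dose–response curves by nonlinear curve fitting.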

[5] = Selectivity index, ratio of IC50 for CHO cells to IC50 for chloroquinone-sensitive Plasmodium falciparum D10; assay type: toxicity, cell-based; details: hamster; for selectivity ratio: CHO cells versus Plasmodium falciparum D10, read-out: Ratio IC50; for Ratio IC50: cho
Method in brief: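 Selectivity index computed as CHO-cell IC50 (MTT) divided by P. falciparum IC50 from the pLDH assay, for a representative subset of compounds.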

Plasmodium falciparum [6] = assay: Resistance index, ratio of IC50 for chloroquinone-resistant Plasmodium falciparum Dd2 to IC50 for chloroquinone-sensitive Plasmodium falciparum D10; assay type: functional
Plasmodium falciparum [7] = assay: Antiplasmodial activity chloroquinone-resistant Plasmodium falciparum K1 by parasite lactate dehydrogenase assay; assay type: functional, organism-based; method in brief: as §2
Plasmodium falciparum [8] = assay: Resistance index, ratio of IC50 for […] to IC50 for chloroquinone-[…] Plasmodium falciparum K1; assay type: functional

## COc1ccc(C(=O)/C=C/c2cc(CN3CCCCC3)c(O)c(OC)c2)cc1
Plasmodium falciparum [1]; Plasmodium falciparum, D10
  IC50: 2810 nM

## O=C(/C=C/c1ccc(CN2CCCCC2)c(O)c1)c1cccs1
Plasmodium falciparum [1]; Plasmodium falciparum, D10
  IC50: 2730 nM

## CC(C)Nc1ccc(CCCc2cccc(O)c2)cc1
Plasmodium falciparum [2]; Plasmodium falciparum, NF54
  IC50: > 3000 nM

## Cc1ccc(S(=O)(=O)Oc2cc(CCCc3ccc(F)cc3)ccc2CN2CCCCC2)cc1
Plasmodium falciparum [2]; Plasmodium falciparum, NF54
  IC50: > 2000 nM

## CCc1ccc(CCCc2ccc(CN3CCCCC3)c(O)c2)cc1 [listing 1 of 2 here]
Plasmodium falciparum [2]
  IC50: 60 nM

## CCc1ccc(C(=O)/C=C/c2ccc(CN3CCCCC3)c(O)c2)cc1
[3]
  selectivity ratio: 47
CHO; Cricetulus griseus, CHO
  IC50: 6.59 µM
Plasmodium falciparum [1]; Plasmodium falciparum, D10
  IC50: 140 nM
Plasmodium falciparum [4]
  IC50: 210 nM

## O=C(/C=C/c1ccc(CN2CCCCC2)c(O)c1)c1ccccn1
Plasmodium falciparum [1]; Plasmodium falciparum, D10
  IC50: 1370 nM

## COc1ccc(CCCc2cc(O)c(CN3CCCCC3)cc2CN2CCCCC2)cc1
CHO; Cricetulus griseus, CHO
  IC50: 200 µM
Plasmodium falciparum [1]; Plasmodium falciparum, D10
  IC50: 60 nM
Plasmodium falciparum [4]
  IC50: 80 nM
[5]
  selectivity ratio: 3510
Plasmodium falciparum [6]
  Ratio IC50: 1.47

## CN1CCN(Cc2ccc(CCCc3ccccc3)cc2O)CC1
Plasmodium falciparum [2]; Plasmodium falciparum, NF54
  IC50: 790 nM

## CN(C)Cc1ccc(CCCc2ccccc2)cc1O
Plasmodium falciparum [2]; Plasmodium falciparum, NF54
  IC50: 90 nM

## COc1ccc(CCCc2ccc(CN3CCCCC3)c(O)c2)cc1
CHO; cho
  IC50: 69.8 µM
Plasmodium falciparum [1]
  IC50: 210 nM
[5]
  Ratio IC50: 332

## COc1ccc(C(=O)/C=C/c2ccc(CN3CCCC3)c(O)c2)cc1
Plasmodium falciparum [1]; Plasmodium falciparum, D10
  IC50: 5750 nM

## Oc1ccc(CCCc2ccc(C(F)(F)F)cc2)cc1CN1CCCCC1 [listing 1 of 2 here]
Plasmodium falciparum [1]; Plasmodium falciparum, D10
  IC50: 10 nM
Plasmodium falciparum [4]
  IC50: 30 nM
Plasmodium falciparum [6]
  Ratio IC50: 5.8

## Oc1ccc(CCCc2ccc(C(F)(F)F)cc2)cc1CN1CCCCC1 [listing 2 of 2 here]
Plasmodium falciparum [2]; Plasmodium falciparum, NF54
  IC50: 280 nM

## O=C(CCc1ccc(CN2CCCCC2)c(O)c1)c1ccc[nH]1
Plasmodium falciparum [1]; Plasmodium falciparum, D10
  IC50: > 3000 nM

## O=C(CCc1ccc(CN2CCCCC2)c(O)c1)c1cccs1
CHO; Cricetulus griseus, CHO
  IC50: 168 µM
Plasmodium falciparum [1]; Plasmodium falciparum, D10
  IC50: 190 nM
Plasmodium falciparum [4]
  IC50: 270 nM
[5]
  selectivity ratio: 895

## O=C(CCc1ccc(CN2CCCCC2)c(O)c1)c1ccc(F)cc1
Plasmodium falciparum [2]; Plasmodium falciparum, NF54
  IC50: 260 nM

## CCc1ccc(CN2CCCCC2)c(O)c1
Plasmodium falciparum [2]; Plasmodium falciparum, NF54
  IC50: 1040 nM

## O=C(/C=C/c1ccc(CN2CCCCC2)c(O)c1)c1ccc(Br)cc1
CHO; Cricetulus griseus, CHO
  IC50: 7.27 µM
Plasmodium falciparum [1]; Plasmodium falciparum, D10
  IC50: 150 nM
Plasmodium falciparum [4]
  IC50: 210 nM
[5]
  selectivity ratio: 50

## O=C(/C=C/c1ccc(CN2CCCCC2)c(O)c1)c1ccc(F)cc1
CHO; Cricetulus griseus, CHO
  IC50: 77.2 µM
Plasmodium falciparum [1]; Plasmodium falciparum, D10
  IC50: 100 nM
Plasmodium falciparum [4]
  IC50: 710 nM
[5]
  selectivity ratio: 796

## O=C(/C=C/c1ccc(CN2CCCC2)c(O)c1)c1ccccc1
Plasmodium falciparum [1]; Plasmodium falciparum, D10
  IC50: 6540 nM

## Oc1ccc(CCCc2ccccc2)cc1CN1CCCCC1
Plasmodium falciparum [2]; Plasmodium falciparum, NF54
  IC50: 60 nM

## c1ccc(CN2CCCCC2)cc1
Plasmodium falciparum [2]; Plasmodium falciparum, NF54
  IC50: > 5000 nM

## Cc1ccc(C(=O)/C=C/c2ccc(CN3CCCCC3)c(O)c2)cc1
Plasmodium falciparum [1]; Plasmodium falciparum, D10
  IC50: > 3000 nM

## COc1ccc(CCCc2ccc(CN3CCCCC3)c(O)c2)cc1.Cl
CHO; cho
  IC50: 211 µM
Plasmodium falciparum [1]
  IC50: 70 nM
Plasmodium falciparum [4]
  IC50: 70 nM
[5]
  Ratio IC50: 3063
Plasmodium falciparum [6]
  Ratio IC50: 1

## CCN1CCN(Cc2ccc(/C=C/C(=O)c3ccc(OC)cc3)cc2O)CC1
Plasmodium falciparum [1]; Plasmodium falciparum, D10
  IC50: 2740 nM

## Oc1cc(CCCc2ccc(F)cc2)ccc1CN1CCCCC1
Plasmodium falciparum [1]
  IC50: 70 nM

## CC(=O)CCc1ccc(CN2CCCCC2)c(O)c1
Plasmodium falciparum [2]; Plasmodium falciparum, NF54
  IC50: 1710 nM

## COc1ccc(CCCc2cccc(O)c2)cc1
Plasmodium falciparum [1]; Plasmodium falciparum, D10
  IC50: > 30000 nM

## Oc1cc(CCCc2ccc3ccccc3c2)ccc1CN1CCCCC1
Plasmodium falciparum [2]; Plasmodium falciparum, NF54
  IC50: 40 nM

## O=C(/C=C/c1cccc(O)c1)c1ccccc1 [3-HYDROXY CHALCONE]
Plasmodium falciparum [1]; Plasmodium falciparum, D10
  IC50: 15700 nM

## CCN1CCN(Cc2ccc(CCCc3ccccc3)cc2O)CC1
Plasmodium falciparum [2]; Plasmodium falciparum, NF54
  IC50: 410 nM

## COc1ccc(C(=O)/C=C/c2ccc(O)c(CN3CCN(C)CC3)c2)cc1
Plasmodium falciparum [1]; Plasmodium falciparum, D10
  IC50: 3770 nM

## O=C(/C=C/c1ccc(CN2CCCCC2)c(O)c1)c1ccc[nH]1
Plasmodium falciparum [1]; Plasmodium falciparum, D10
  IC50: 2420 nM

## CCc1ccc(CCCc2ccc(CN3CCCCC3)c(O)c2)cc1 [listing 2 of 2 here]
[3]
  selectivity ratio: 138
CHO; Cricetulus griseus, CHO
  IC50: 25.2 µM
Plasmodium falciparum [2]
  IC50: 180 nM

## CC(C)Nc1ccc(CCCc2ccc(CN3CCCCC3)c(O)c2)cc1
Plasmodium falciparum [2]; Plasmodium falciparum, NF54
  IC50: 180 nM

## Oc1cc(CCCc2ccc(-c3ccccc3)cc2)ccc1CN1CCCCC1
Plasmodium falciparum [2]; Plasmodium falciparum, NF54
  IC50: 80 nM

## COc1ccc(C(=O)/C=C/c2ccc(O)c(CN(C)C)c2)cc1
Plasmodium falciparum [1]; Plasmodium falciparum, D10
  IC50: > 3000 nM

## Oc1cc(CCCc2ccccc2)ccc1CN1CCNCC1
Plasmodium falciparum [2]; Plasmodium falciparum, NF54
  IC50: 2810 nM

## NC(=O)c1ccc(CCCc2ccccc2)cc1
Plasmodium falciparum [2]; Plasmodium falciparum, NF54
  IC50: > 4000 nM

## CC[C@H]1CN2CCc3cc(OC)c(OC)cc3[C@@H]2C[C@@H]1C[C@H]1NCCc2cc(OC)c(OC)cc21 [EMETINE]
CHO; Cricetulus griseus, CHO
  IC50: 0.03 µM

## Oc1ccccc1CN1CCCCC1
Plasmodium falciparum [2]; Plasmodium falciparum, NF54
  IC50: > 5000 nM

## COc1ccc(C(=O)/C=C/c2ccc(CN3CCCCC3)c(O)c2)cc1
CHO; Cricetulus griseus, CHO
  IC50: 197 µM
Plasmodium falciparum [1]; Plasmodium falciparum, D10
  IC50: 830 nM
[5]
  selectivity ratio: 237

## Cc1ccc(CCCc2ccc(CN3CCCCC3)c(O)c2)cc1
CHO; Cricetulus griseus, CHO
  IC50: 4.95 µM
Plasmodium falciparum [1]; Plasmodium falciparum, D10
  IC50: 90 nM
Plasmodium falciparum [4]
  IC50: 270 nM
[5]
  selectivity ratio: 56
Plasmodium falciparum [6]
  Ratio IC50: 3.06

## COc1ccc(C(=O)/C=C/c2ccc(CN3CCOCC3)c(O)c2)cc1
Plasmodium falciparum [1]; Plasmodium falciparum, D10
  IC50: 4900 nM

## Oc1cc(CCc2ccccc2)ccc1CN1CCCCC1
Plasmodium falciparum [2]; Plasmodium falciparum, NF54
  IC50: 120 nM

## Oc1cc(CCCc2ccccc2)ccc1CN1CCCCC1
Plasmodium falciparum [2]; Plasmodium falciparum, NF54
  IC50: 140 nM

## Cl.Oc1cc(CCCc2ccccc2)ccc1CN1CCCCC1
CHO; Cricetulus griseus, CHO
  IC50: 162 µM
Plasmodium falciparum [1]; Plasmodium falciparum, D10
  IC50: 20 nM
Plasmodium falciparum [4]
  IC50: 30 nM
[5]
  selectivity ratio: 7030
Plasmodium falciparum [6]
  Ratio IC50: 1.35

## COc1ccc(C(=O)/C=C/c2cccc(O)c2)cc1
Plasmodium falciparum [1]; Plasmodium falciparum, D10
  IC50: 11300 nM

## Oc1cc(CCCc2ccccc2)ccc1CN1CCOCC1
Plasmodium falciparum [2]; Plasmodium falciparum, NF54
  IC50: 750 nM

## Oc1cc(CCCc2ccc(CCCc3ccc(CN4CCCCC4)c(O)c3)cc2)ccc1CN1CCCCC1
Plasmodium falciparum [2]; Plasmodium falciparum, NF54
  IC50: 60 nM

## Oc1cc(CCCc2cccs2)ccc1CN1CCCCC1
Plasmodium falciparum [7]
  IC50: 20 nM
Plasmodium falciparum [2]; Plasmodium falciparum, NF54
  IC50: 50 nM
Plasmodium falciparum [8]
  Ratio IC50: 0.48

## Cl.Oc1cc(CCCc2ccc(F)cc2)ccc1CN1CCCCC1
CHO; Cricetulus griseus, CHO
  IC50: 163 µM
Plasmodium falciparum [1]
  IC50: 30 nM
Plasmodium falciparum [4]
  IC50: 20 nM
[5]
  selectivity ratio: 5830
Plasmodium falciparum [6]
  Ratio IC50: 0.79

## COc1ccc(C(=O)/C=C/c2ccc(CN(C)C)c(O)c2)cc1
Plasmodium falciparum [1]; Plasmodium falciparum, D10
  IC50: 2520 nM

## Oc1cc(CCCc2ccccc2)ccc1CN1CCCC1
Plasmodium falciparum [2]; Plasmodium falciparum, NF54
  IC50: 40 nM

## O=C(/C=C/c1ccc(O)c(CN2CCCCC2)c1)c1ccc(C(F)(F)F)cc1
CHO; Cricetulus griseus, CHO
  IC50: 8.22 µM
Plasmodium falciparum [1]; Plasmodium falciparum, D10
  IC50: 170 nM
Plasmodium falciparum [4]
  IC50: 200 nM
[5]
  selectivity ratio: 49
